Laboratory results as given in PubChem BioAssay AID624467 (The Scripps Research Institute Molecular Screening Center, 2012).
The whole screen tested about 360,000 compounds, of which about 3,600 (1%) were called active.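 Rule for the calls: active = activation above the mean activation of all test compounds in the run plus 3 SD (cut at about 38% in these data); inactive = the rest.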 Only a selection was taken, and actives are over-represented in it overall.

These molecules were tested against Trace amine-associated receptor 1 (Homo sapiens) (UniProt Q96RJ0) (assay: activators of TAAR1 calcium mobilization – Fluo-8 calcium fluorescence, CHO RD-HGA16 cells, primary screen (AID 624467)). Settings: CHO RD-HGA16 TAAR1, Fluo-8 calcium fluorescence; at 3 µM; active compounds read high; vehicle wells 0%, saturating PEA agonist 100%.
Chain of Trace amine-associated receptor 1 (Homo sapiens) (Q96RJ0 whole entry, looked up): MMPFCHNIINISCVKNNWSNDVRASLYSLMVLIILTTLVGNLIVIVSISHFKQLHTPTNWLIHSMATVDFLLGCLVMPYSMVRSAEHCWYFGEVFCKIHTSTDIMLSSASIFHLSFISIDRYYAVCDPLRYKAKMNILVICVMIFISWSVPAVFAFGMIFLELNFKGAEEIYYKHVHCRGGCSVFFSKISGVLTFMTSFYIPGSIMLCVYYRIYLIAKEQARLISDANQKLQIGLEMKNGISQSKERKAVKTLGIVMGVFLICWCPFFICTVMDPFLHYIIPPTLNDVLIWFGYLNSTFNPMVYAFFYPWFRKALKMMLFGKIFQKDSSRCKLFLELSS
Summary of the method: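 Assay system: CHO-derived RD-HGA16 cells with stable Gα16 and human TAAR1; timing: 17-24 h seeding, 75 min 37 °C dye, 30 min RT; read-out: % activation from peak over basal fluorescence ratio, DMSO-to-PEA scaled; measured by: kinetic Fluo-8 calcium fluorescence; benchmarks: low control DMSO, high control PEA (EC100); doses: 3 µM single concentration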

Row | Compound | activation
1 | Cc1ccccc1-c1nc(CS(=O)(=O)CC(=O)NC(C)c2ccccc2)c(C)o1 (stereo not given) | -0.93% (inactive)
2 | CC(C)Oc1ccc(/C=N/NC(=O)c2nnn(-c3nonc3N)c2CN(C)C2CCCCC2)cc1 | 19.2% (inactive)
3 | CC1CCCCC1NC(=O)CSc1nnc(N)s1 (stereo not given) | 9.77% (inactive)
4 | N#CC1(NC(=O)COC(=O)CCN=C2NS(=O)(=O)c3ccccc32)CCCCC1 | 1.14% (inactive)
5 | O=C1NC[C@H](CCCCN2C[C@H](Cc3ccc(O)cc3)N(CC3CCCCC3)C(=O)C2=O)N(CCc2ccccc2)C1=O | -0.06% (inactive)
6 | CC(C)S(=O)(=O)c1csc(NC(=O)Nc2ccc(Cl)cc2)c1Cl | 17.9% (inactive)
7 | Cc1nc(-c2ccc(NC(=O)c3cccs3)cc2)cs1 | 44.8% (active)
8 | Cc1ccc(Cl)cc1N1CCN(C(=O)c2cccc3c(=O)c(C)c(-c4ccccc4)oc23)CC1 | 78% (active)
9 | O=C(CSCc1ccc(Br)cc1)Nc1ccc(S(=O)(=O)N2CCCCCC2)cc1 | 23.4% (inactive)
10 | Nc1[nH]c(C(=O)c2ccc(Br)cc2)c(-c2ccc3c(c2)OCO3)c1C(=O)NCCc1c[nH]c2ccccc12 | 6.41% (inactive)
11 | CN(C(=O)CN(CCO)CC(=O)N(C)C(C)(C)Cc1ccccc1)C(C)(C)Cc1ccccc1 | 125% (active)
12 | CCOC(=O)C1=C(C(=O)OCC)C2N(Cc3ccc(C#N)cc3)c3ccccc3[C@@]23C[C@@H](C(=O)OC)N(S(=O)(=O)c2ccc(F)cc2)C3=N1 (stereo not given in full) | -0.08% (inactive)
13 | O=C(/C=C(O)/C=C/c1ccc(O)cc1)/C=C/c1ccc(O)cc1 | 63.8% (active)
14 | O=C(Cn1nnc(-c2ccccc2)n1)N/N=C/c1ccc(-c2ccc(Cl)cc2)o1 | -0.07% (inactive)
15 | O=C(Cn1c(N2CCN(C/C=C/c3ccccc3)CC2)nc2ccccc21)c1ccccc1 | 7.57% (inactive)
16 | CC(C)C[C@H](NC(=O)CC1CCCC1)C(=O)N1CCC[C@H]1C(=O)NCc1ccccc1 | 1.37% (inactive)
17 | Cc1ccc(Cn2c(C)c(C(=O)NCc3ccccc3C(F)(F)F)sc2=O)cc1 | 0.22% (inactive)
18 | Cn1ccsc1=NC(=O)c1cc(S(=O)(=O)N2CCOCC2)ccc1Cl | 4.63% (inactive)
19 | CCOC(=O)c1cc2c(=O)[nH]c(C(Cl)(Cl)Cl)nc2o1 | 2.83% (inactive)
20 | C=CCNC(=O)COC(=O)c1ccccc1C(=O)N(C)C1CCCCC1 | 5.08% (inactive)
21 | CCOC(=O)c1csc(NC(=O)Nc2cccc(OC)c2)n1 | 14.4% (inactive)
22 | CCCOC(=O)c1ccc(N2C(=O)c3ccccc3C2=O)cc1 | -1.04% (inactive)
23 | C/C(COc1ccccc1)=N\NC(=O)c1nnn(-c2nonc2N)c1-c1ccc(C)cc1 | 6.16% (inactive)
24 | COc1ccccc1-c1c(C#N)c(N)nc2c1CCC2 | -0.25% (inactive)
25 | NC(=O)C1=C[C@H](c2csc3ccccc23)C[C@H](OCc2ccc(CO)cc2)O1 | 60.3% (active)
26 | COc1ccc(OC)c(C(c2nnnn2C(C)(C)C)N2CCc3ccccc3C2)c1 (stereo not given) | 64.7% (active)
27 | COc1ccccc1C(=O)N1O[C@]23C=C[C@]14C[C@@H](O)CC[C@]4(C)C2CC[C@]1(C)[C@@H]([C@H](C)/C=C/[C@H](C)C(C)C)CC[C@H]13 (stereo not given in full) | -1.12% (inactive)
28 | COC(=O)C1=C(C)N(Cc2cccc(C(F)(F)F)c2)C(=NCc2ccccc2)NC1c1ccc(Cl)cc1 (stereo not given) | 19.1% (inactive)
29 | CC[C@H](NC(=O)[C@H](Cc1ccccc1)NC(=O)[C@H]1O[C@@H](n2cnc3c(=O)[nH]c(N)nc32)[C@H](O)[C@@H]1O)c1ccccc1 | 12.6% (inactive)
30 | COC(=O)Cc1nnn2c1[C@H](C)[C@H](c1ccccc1Br)OCC2 | 2.69% (inactive)
